Results taken from ChEMBL document CHEMBL1157468, “Design, synthesis, and testing of non-nephrotoxic desazadesferrithiocin polyether analogues” (J Med Chem, 2008).

Columns and labels:
Heart [1] = experiment: Biodistribution in Sprague-Dawley rat heart assessed per gram tissue wet weight at 300 umol/kg, po after 2 hrs; type: ADME, organism-based; settings: in vivo
In short: (§1)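 Male Sprague–Dawley rats (250–350 g) got one 300 µmol/kg dose, po or sc. Vehicle was water or the monosodium salt (free acid plus 1 equiv NaOH). Three rats per time point were euthanized by CO2 at 1, 2 or 4 h. Plasma came from citrated cardiac blood; liver, kidney, heart and pancreas were removed. Drug levels were measured by HPLC with UV detection at 310 nm against linear calibration curves (detection limit 0.25 µM).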

Pancreas [2] = experiment: Biodistribution in Sprague-Dawley rat pancreas assessed per gram tissue wet weight at 300 umol/kg, po after 2 hrs; type: ADME, organism-based; settings: in vivo; in short: as §1
Liver [3] = experiment: Biodistribution in Sprague-Dawley rat liver assessed per gram tissue wet weight at 300 umol/kg, po after 4 hrs; type: ADME, organism-based; settings: in vivo; in short: as §1
Plasma [4] = experiment: Biodistribution in Sprague-Dawley rat plasma at 300 umol/kg, sc after 2 hrs; type: ADME, organism-based; settings: in vivo
Heart [5] = experiment: Biodistribution in Sprague-Dawley rat heart assessed per gram tissue wet weight at 300 umol/kg, po after 1 hr; type: ADME, organism-based; settings: in vivo; in short: as §1
Rattus norvegicus [6] = experiment: Toxicity in non-iron-overloaded Sprague-Dawley rat assessed as survival at 75 umol/kg/day, po after 28 days by non-renal perfusion protocol; type: organism-based; settings: in vivo, 672 h
In short: (§2)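 Male Sprague–Dawley rats with normal iron stores, unfasted, received oral gavage once daily in the afternoon for 28 days, six per group, with age-matched untreated controls. Euthanasia was 24 h after the last dose. Survival was recorded over the dosing period, and kidney and bone marrow were examined histopathologically.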

Liver [7] = experiment: Biodistribution in Sprague-Dawley rat liver assessed per gram tissue wet weight at 300 umol/kg, sc after 4 hrs; type: ADME, organism-based; settings: in vivo
Pancreas [8] = experiment: Biodistribution in Sprague-Dawley rat pancreas assessed per gram tissue wet weight at 300 umol/kg, sc after 1 hr; type: ADME, organism-based; settings: in vivo
Kidney [9] = experiment: Biodistribution in Sprague-Dawley rat kidney assessed per gram tissue wet weight at 300 umol/kg, sc after 1 hr; type: ADME, organism-based; settings: in vivo
Heart [10] = experiment: Biodistribution in Sprague-Dawley rat heart assessed per gram tissue wet weight at 300 umol/kg, sc after 2 hrs; type: ADME, organism-based; settings: in vivo
Pancreas [11] = experiment: Biodistribution in Sprague-Dawley rat pancreas assessed per gram tissue wet weight at 300 umol/kg, po after 4 hrs; type: ADME, organism-based; settings: in vivo; in short: as §1
Pancreas [12] = experiment: Biodistribution in Sprague-Dawley rat pancreas assessed per gram tissue wet weight at 300 umol/kg, sc after 4 hrs; type: ADME, organism-based; settings: in vivo
Rattus norvegicus [13] = experiment: Iron-clearing efficiency in non-iron-overloaded Sprague-Dawley rat at 150 umol/kg, po after 24 hrs relative to control; type: functional
In short: (§3)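 Male Sprague–Dawley rats (400–450 g), not iron-loaded and bile duct-cannulated, got one dose of 50, 150 or 300 µmol/kg po, or 300 µmol/kg sc. Vehicle was water or the monosodium salt. Bile was collected every 3 h for 24 h and urine at 24 h. Iron was measured by atomic absorption. Efficiency was treated minus control iron excretion, divided by theoretical output (2:1 ligand:iron), as a percent; mean ± SEM.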

Pancreas [14] = experiment: Biodistribution in Sprague-Dawley rat pancreas assessed per gram tissue wet weight at 300 umol/kg, po after 1 hr; type: ADME, organism-based; settings: in vivo; in short: as §1
Sapajus apella [15] = experiment: Iron-clearing efficiency in iron-overloaded Cebus apella at 150 umol/kg, sc after 2 days relative to control; type: functional
In short: (§4)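 Monkeys (Cebus apella, 3.5–4 kg) were iron-loaded to about 500 mg Fe/kg with iv iron dextran and rested at least 60 days. They then got one 150 µmol/kg dose, po or sc. Feces and urine were collected every 24 h from 4 days before to 5 days after dosing, and iron was measured by flame atomic absorption. Efficiency was the 2-day post-drug iron minus the 4-day pre-drug baseline, divided by theoretical output (2:1 ligand:iron); mean ± SEM.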

Rattus norvegicus [16] = experiment: Toxicity in iron-overloaded Sprague-Dawley rat assessed as survival at 75 umol/kg/day, po after 28 days by non-renal perfusion protocol; type: organism-based; settings: in vivo, 672 h
In short: (§5)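 Male Sprague–Dawley rats were iron-loaded with ip iron dextran, 105 mg/kg/dose × 4 over two weeks, then given two weeks to equilibrate (about 350 mg Fe/kg). They received oral gavage once daily for 28 days in the afternoon, unfasted, six per group, with age-matched controls. Euthanasia was 24 h after the last dose. Survival was recorded, and kidney and bone marrow were sent for histopathology.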

Rattus norvegicus [17] = experiment: Iron-clearing efficiency in non-iron-overloaded Sprague-Dawley rat at 50 umol/kg, po after 24 hrs relative to control; type: functional; in short: as §3
Heart [18] = experiment: Biodistribution in Sprague-Dawley rat heart assessed per gram tissue wet weight at 300 umol/kg, sc after 1 hr; type: ADME, organism-based; settings: in vivo
Kidney [19] = experiment: Biodistribution in Sprague-Dawley rat kidney assessed per gram tissue wet weight at 300 umol/kg, sc after 4 hrs; type: ADME, organism-based; settings: in vivo
Plasma [20] = experiment: Biodistribution in Sprague-Dawley rat plasma at 300 umol/kg, po after 1 hr; type: ADME, organism-based; settings: in vivo; in short: as §1
Liver [21] = experiment: Biodistribution in Sprague-Dawley rat liver assessed per gram tissue wet weight at 300 umol/kg, sc after 1 hr; type: ADME, organism-based; settings: in vivo
Sapajus apella [22] = experiment: Iron-clearing efficiency in iron-overloaded Cebus apella at 150 umol/kg, po after 2 days relative to control; type: functional; in short: as §4
Pancreas [23] = experiment: Biodistribution in Sprague-Dawley rat pancreas assessed per gram tissue wet weight at 300 umol/kg, sc after 2 hrs; type: ADME, organism-based; settings: in vivo
Liver [24] = experiment: Biodistribution in Sprague-Dawley rat liver assessed per gram tissue wet weight at 300 umol/kg, po after 1 hr; type: ADME, organism-based; settings: in vivo; in short: as §1
Rattus norvegicus [25] = experiment: Iron-clearing efficiency in non-iron-overloaded Sprague-Dawley rat at 300 umol/kg, sc after 24 hrs relative to control; type: functional; in short: as §3
Liver [26] = experiment: Biodistribution in Sprague-Dawley rat liver assessed per gram tissue wet weight at 300 umol/kg, po after 2 hrs; type: ADME, organism-based; settings: in vivo; in short: as §1
Heart [27] = experiment: Biodistribution in Sprague-Dawley rat heart assessed per gram tissue wet weight at 300 umol/kg, sc after 4 hrs; type: ADME, organism-based; settings: in vivo
Plasma [28] = experiment: Biodistribution in Sprague-Dawley rat plasma at 300 umol/kg, po after 2 hrs; type: ADME, organism-based; settings: in vivo; in short: as §1
Rattus norvegicus [29] = experiment: Iron-clearing efficiency in non-iron-overloaded Sprague-Dawley rat bile assessed as iron excretion at 50 umol/kg, po; type: functional; in short: as §3
Kidney [30] = experiment: Biodistribution in Sprague-Dawley rat kidney assessed per gram tissue wet weight at 300 umol/kg, sc after 2 hrs; type: ADME, organism-based; settings: in vivo
Rattus norvegicus [31] = experiment: Toxicity in non-iron-overloaded Sprague-Dawley rat assessed as survival at 300 umol/kg/day, po after 28 days by non-renal perfusion protocol; type: organism-based; settings: in vivo, 672 h; in short: as §2
Rattus norvegicus [32] = experiment: Iron-clearing efficiency in non-iron-overloaded Sprague-Dawley rat bile assessed as iron excretion at 150 umol/kg, po; type: functional; in short: as §3
Kidney [33] = experiment: Biodistribution in Sprague-Dawley rat kidney assessed per gram tissue wet weight at 300 umol/kg, po after 1 hr; type: ADME, organism-based; settings: in vivo; in short: as §1
Plasma [34] = experiment: Biodistribution in Sprague-Dawley rat plasma at 300 umol/kg, po after 4 hrs; type: ADME, organism-based; settings: in vivo; in short: as §1
Rattus norvegicus [35] = experiment: Toxicity in iron-overloaded Sprague-Dawley rat assessed as survival at 150 umol/kg/day, po after 28 days by non-renal perfusion protocol; type: organism-based; settings: in vivo, 672 h; in short: as §5
Plasma [36] = experiment: Biodistribution in Sprague-Dawley rat plasma at 300 umol/kg, sc after 1 hr; type: ADME, organism-based; settings: in vivo
Rattus norvegicus [37] = experiment: Nephrotoxicity in Sprague-Dawley rat assessed as heavy vacuolized renal tubules at […] for 7 days by renal perfusion studies; type: toxicity, organism-based; settings: in vivo, 168 h, in the assay text read “237 umol/kg” for “273 umol/kg”
In short: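 Male Sprague–Dawley rats (200–250 g), fasted overnight, got 237 µmol/kg/dose po twice daily (474 µmol/kg/day) for 7 days and were fed about 3 h post-drug. Untreated age-matched rats were controls. One day post-drug, under pentobarbital, kidneys were perfusion-fixed with glutaraldehyde in Tyrode's buffer and embedded in TAAB. 500 nm sections were stained with toluidine blue and examined by light microscopy at 400×.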

Kidney [38] = experiment: Biodistribution in Sprague-Dawley rat kidney assessed per gram tissue wet weight at 300 umol/kg, po after 4 hrs; type: ADME, organism-based; settings: in vivo; in short: as §1
Liver [39] = experiment: Biodistribution in Sprague-Dawley rat liver assessed per gram tissue wet weight at 300 umol/kg, sc after 2 hrs; type: ADME, organism-based; settings: in vivo
Rattus norvegicus [40] = experiment: Iron-clearing efficiency in non-iron-overloaded Sprague-Dawley rat bile assessed as iron excretion at 300 umol/kg, po; type: functional; in short: as §3
Kidney [41] = experiment: Biodistribution in Sprague-Dawley rat kidney assessed per gram tissue wet weight at 300 umol/kg, po after 2 hrs; type: ADME, organism-based; settings: in vivo; in short: as §1
Rattus norvegicus [42] = experiment: Toxicity in iron-overloaded Sprague-Dawley rat assessed as survival at 300 umol/kg/day, po after 28 days by non-renal perfusion protocol; type: organism-based; settings: in vivo, 672 h; in short: as §5
Rattus norvegicus [43] = experiment: Toxicity in non-iron-overloaded Sprague-Dawley rat assessed as survival at 150 umol/kg/day, po after 28 days by non-renal perfusion protocol; type: organism-based; settings: in vivo, 672 h; in short: as §2
Plasma [44] = experiment: Biodistribution in Sprague-Dawley rat plasma at 300 umol/kg, sc after 4 hrs; type: ADME, organism-based; settings: in vivo

Compound `COCCOCCOCCOc1cccc(C2=N[C@@](C)(C(=O)O)CS2)c1O` [DEFERITAZOLE] has a Drug uptake (Heart [1]) of 4 nmol/g, a Drug uptake (Pancreas [2]) of 24 nmol/g and a Drug uptake (Liver [3]) of 87 nmol/g. For the same compound, the Drug uptake (Plasma [4]) was 24 nmol/g, the Drug uptake (Heart [5]) was 9 nmol/g and the Activity (Rattus norvegicus [6]) was “Non-toxic”. For the same compound, the Drug uptake (Liver [7]) was 168 nmol/g, the Drug uptake (Pancreas [8]) was 22 nmol/g and the Drug uptake (Kidney [9]) was 259 nmol/g. It also gave a Drug uptake (Heart [10]) of 8 nmol/g, a Drug uptake (Pancreas [11]) of 6 nmol/g and a Drug uptake (Pancreas [12]) of 12 nmol/g. The Activity (Rattus norvegicus [13]) was 18.7%, the Drug uptake (Pancreas [14]) was 9 nmol/g and the Activity (Sapajus apella [15]) was 21.5%. For the same compound, the Activity (Rattus norvegicus [16]) was “Non-toxic”, the Activity (Rattus norvegicus [17]) was 20.7% and the Drug uptake (Heart [18]) was 16 nmol/g. The Drug uptake (Kidney [19]) was 90 nmol/g, the Drug uptake (Plasma [20]) was 26 nmol/g and the Drug uptake (Liver [21]) was 318 nmol/g. For the same compound, the Activity (Sapajus apella [22]) was 23%, the Drug uptake (Pancreas [23]) was 30 nmol/g and the Drug uptake (Liver [24]) was 234 nmol/g. It also gave an Activity (Rattus norvegicus [25]) of 13.4%, a Drug uptake (Liver [26]) of 151 nmol/g and a Drug uptake (Heart [27]) of 6 nmol/g. For the same compound, the Drug uptake (Plasma [28]) was 9 nmol/g, the Activity (Rattus norvegicus [29]) was >95% and the Drug uptake (Kidney [30]) was 145 nmol/g. The Activity (Rattus norvegicus [31]) was “Non-toxic”, the Activity (Rattus norvegicus [32]) was >95% and the Drug uptake (Kidney [33]) was 150 nmol/g. The Drug uptake (Plasma [34]) was 2 nmol/g, the Activity (Rattus norvegicus [35]) was “Non-toxic” and the Drug uptake (Plasma [36]) was 46 nmol/g. For the same compound, the Activity (Rattus norvegicus [37]) was “Non-toxic”, the Drug uptake (Kidney [38]) was 15 nmol/g and the Drug uptake (Liver [39]) was 193 nmol/g. The Activity (Rattus norvegicus [40]) was >95%, the Drug uptake (Kidney [41]) was 48 nmol/g and the Activity (Rattus norvegicus [42]) was “Non-toxic”. The Activity (Rattus norvegicus [43]) was “Non-toxic” and the Drug uptake (Plasma [44]) was 13 nmol/g.
